High-throughput results: PubChem, several laboratories
In the library only some 2.2% were active in any assay of this set; here they are far more common.
HNF4A DNA FP = change in binding of human HNF4 alpha to DNA. HNF4a-FITC DNA binding, fluorescence polarization, 1 h. activity change, % at 10 µM. 0.3% of 360,000 active; in the data active means activity change above about 30%, passing the limit was not always enough
Myeloid diff MLP = myeloid differentiation induction; calls only at 10 µM; 1% of 360,000 active; ER-HoxA9 myeloid progenitors, lysozyme-GFP differentiation, flow cytometry;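 active means normalized GFP-positive differentiation at or above the plate's own cutoff, the solvent-only control mean plus 3 SD; inconclusive means no clear call, values can overlap the other calls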;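 further: cells exposed to compound for four days before flow analysis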
CSN deneddyl inh = blocks human CSN-mediated cullin deneddylation; Q92905; inhibition, % at 12.5 µM; Purified CSN, SCF-Nedd8-OG deneddylation, fluorescence polarization; 0.38% of 360,000 active; AID 651999;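 active means pattern-corrected inhibition above about 35%, with an unprinted fluorescence ratio check between 0.5 and 1.5, limit read from the data, passing the limit was not always enough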
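test system = HEK293T-derived human Csn5 enzyme | amount = 0.24 nM Csn5 enzyme, final concentration | medium = Tris/NaCl/DTT buffer, pH 7.5 | schedule = 90 min reaction at room temperature | signal = FP | evaluation = inhibition of Csn5 cleavage, % | compound dosing = single dose of 12.5 µM compound with 0.25% DMSO | probe or stimulus = 10 nM SCFSkp2-Nedd8OG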
Granule exo inh = lytic granule exocytosis inhibition | TALL-104 LAMP-1 surface exposure, flow cytometry; cells stimulated with thapsigargin and PMA | inhibition, % at 10 µM | 0.66% of 360,000 active | AID 651702;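 active means inhibition above about 55%, limit read from the data; inconclusive means no clear call, values can overlap the other calls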
CSN5 deneddyl = validation of inhibitors of human CSN-mediated cullin deneddylation. shares compounds with CSN deneddyl inh. Csn5 deneddylation of SCF-Nedd8OG, fluorescence polarization, 90 min. inhibition, % at 16.6 µM. 62% of 540 active. AID 720654; in the data active means inhibition above about 50%
MMP2 cntr CSN = blocks human MMP-2 in a CSN deneddylation counter-screen. shares compounds with CSN deneddyl inh. recombinant MMP-2, FRET substrate fluorescence, 60 min. inhibition, % at 16.6 µM. 33% of 540 active;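 active means corrected plate-normalized z-score of 5 or more, or -5 or less, or inhibition of 15% or more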
Thrombin cntr = counter-screen for CSN deneddylation inhibitors: bovine thrombin inhibition; shares compounds with CSN deneddyl inh; bovine thrombin cleavage of Ub4-pepOG, fluorescence polarization; inhibition, % at 16.6 µM; 49% of 540 active;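 active means inhibition at or above a set limit, with a fluorescence interference ratio between 0.5 and a set maximum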
Target sequence (P00735 whole entry, looked up): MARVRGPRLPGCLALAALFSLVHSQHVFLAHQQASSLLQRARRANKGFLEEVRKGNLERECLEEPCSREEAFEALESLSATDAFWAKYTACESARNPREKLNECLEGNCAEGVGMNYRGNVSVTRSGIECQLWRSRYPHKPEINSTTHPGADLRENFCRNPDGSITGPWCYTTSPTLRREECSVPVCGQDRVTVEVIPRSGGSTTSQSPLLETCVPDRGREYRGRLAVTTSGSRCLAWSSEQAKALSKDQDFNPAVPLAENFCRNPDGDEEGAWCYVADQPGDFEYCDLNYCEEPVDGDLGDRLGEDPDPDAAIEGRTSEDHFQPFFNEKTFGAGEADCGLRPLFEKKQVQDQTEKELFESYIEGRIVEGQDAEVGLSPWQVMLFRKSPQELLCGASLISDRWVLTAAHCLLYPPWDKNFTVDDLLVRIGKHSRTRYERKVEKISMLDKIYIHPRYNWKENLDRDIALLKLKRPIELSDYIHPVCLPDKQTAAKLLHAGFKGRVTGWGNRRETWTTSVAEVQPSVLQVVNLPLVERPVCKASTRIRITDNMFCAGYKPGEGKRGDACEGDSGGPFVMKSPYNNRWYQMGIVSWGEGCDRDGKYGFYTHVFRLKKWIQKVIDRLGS
Large screens that a line does not name were inactive (follow-up assays come after a bar, where shown).

CCc1ccc(N=C2NC(=O)/C(=C/c3cc(Br)c(OCC(=O)O)c(OC)c3)S2)cc1	CSN deneddyl inh 47.1 | CSN5 deneddyl 76.6 | MMP2 cntr CSN inactive | Thrombin cntr inactive
Cc1ccc(S(=O)(=O)NCCC(=O)O)cc1	none
COc1cc(/C=C2\Oc3cc(O)ccc3C2=O)ccc1O	CSN deneddyl inh 40.1 | CSN5 deneddyl 98.1 | MMP2 cntr CSN inactive | Thrombin cntr 28.8
COc1ccc(NC(=S)Nc2ccc3nsnc3c2)cc1	CSN deneddyl inh 49.2 | CSN5 deneddyl 94.0 | MMP2 cntr CSN 29.8 | Thrombin cntr inactive
COc1ccccc1N1N=C(c2ccc([N+](=O)[O-])cc2)CC1c1ccccc1 (centres undefined)	HNF4A DNA FP 46.6, Myeloid diff MLP active, CSN deneddyl inh 38.2 | CSN5 deneddyl 106.7 | MMP2 cntr CSN inactive | Thrombin cntr 25.0
O=C1NC(=S)S/C1=C/c1ccc(OC(=O)c2ccco2)cc1	HNF4A DNA FP 43.9, Myeloid diff MLP active, CSN deneddyl inh 40.9, Granule exo inh 79.4 | CSN5 deneddyl 69.1 | MMP2 cntr CSN 19.2 | Thrombin cntr 36.4
CCc1ccc(Nc2n[n+](C)c(-c3ccncc3)s2)cc1	none
CSc1nc(SCC(=O)O)c2sc3nc(-c4ccccc4)c4c(c3c2n1)CCC4	CSN deneddyl inh 63.9 | CSN5 deneddyl inactive | MMP2 cntr CSN 30.1 | Thrombin cntr inactive
O=C(Nc1nnc(-c2ccccc2)o1)C1CCCN1S(=O)(=O)c1cccs1 (centres undefined)	none
CC(NC(=O)c1cccc(S(=O)(=O)N2CCN(Cc3ccccc3)CC2)c1)c1ccc(Cl)cc1 (centres undefined)	none
CC(C)c1cccc(C(C)C)c1NC(=O)CN1CCCC1	none
O=C(/C=C/c1ccc([N+](=O)[O-])cc1)/C=C/c1ccco1	CSN deneddyl inh 46.4 | CSN5 deneddyl 76.7 | MMP2 cntr CSN inactive | Thrombin cntr inactive
COc1ccccc1/C=c1\sc2nc(-c3ccco3)nn2c1=O	CSN deneddyl inh 38.0 | CSN5 deneddyl 86.3 | MMP2 cntr CSN inactive | Thrombin cntr inactive
Cc1ccc(NC(=O)COc2nsnc2N2CCOCC2)cc1Cl	none
CN(C)S(=O)(=O)c1ccc2c(c1)/C(=C/c1cc3c([nH]1)CCCC3)C(=O)N2	Myeloid diff MLP active, CSN deneddyl inh 53.7 | CSN5 deneddyl 74.9 | MMP2 cntr CSN inactive | Thrombin cntr inactive
Cn1cnc(S(=O)(=O)NCc2ccc(Br)cc2)c1	none
COC(=O)C1=C(C)N(CCCC(=O)O)C(=O)NC1c1ccc(Cl)cc1 (centres undefined)	none
CSc1ccc(S(=O)(=O)N2CCC(C(=O)NCc3ccccn3)CC2)cc1	none
O=C1CC(C(=O)N2CCCc3ccccc32)CN1c1ccc(F)cc1 (centres undefined)	none
CC(=O)CCc1oc2ccc([N+](=O)[O-])cc2c1-c1ccc(C)o1	none
Cc1ccc2sc(N3CCN(C(=O)c4ccc([N+](=O)[O-])o4)CC3)nc2c1C	none
O=C(c1ccco1)N1CCN(C(=S)NC2CC3CCC2C3)CC1 (centres undefined)	none
CN(Cc1ccc(OC(F)F)cc1)C(=O)c1cccc(S(=O)(=O)N2CCN(c3ccccc3)CC2)c1	none
CC(=O)Nc1ccc(NC2=CC(=O)c3ccccc3C2=O)cc1	none
CCCCn1c(NC(=O)c2ccc(Br)o2)c(S(=O)(=O)c2ccccc2)c2nc3ccccc3nc21	CSN deneddyl inh 48.3 | CSN5 deneddyl 101.2 | MMP2 cntr CSN inactive | Thrombin cntr inactive
CCCCCCCCCCCCCCCC[n+]1cccc2ccccc21	CSN deneddyl inh 35.5 (no result: Myeloid diff MLP) | CSN5 deneddyl 65.1 | MMP2 cntr CSN 17.2 | Thrombin cntr inactive
Cn1cccc1/C=C1\CC(C(C)(C)C)C/C(=C\c2cccn2C)C1=O (centres undefined)	Myeloid diff MLP active, CSN deneddyl inh 97.3 | CSN5 deneddyl 92.8 | MMP2 cntr CSN -33.7 | Thrombin cntr inactive
O=C(NCc1ccccc1C(F)(F)F)c1cccc2c1C(=O)c1ccc(N3CCC(N4CCCCC4)CC3)cc1S2(=O)=O	Myeloid diff MLP active, CSN deneddyl inh 142.6 | CSN5 deneddyl inactive | MMP2 cntr CSN -45.3 | Thrombin cntr 45.7
O=C1CCCC2=C1C(c1ccco1)Nc1ccc3ccccc3c12 (centres undefined)	Myeloid diff MLP active, CSN deneddyl inh 39.6 | MMP2 cntr CSN 17.3 | Thrombin cntr inactive
Cc1n[nH]c(=O)c2c(NC(=O)CSc3ncccn3)oc(C)c12	none
Nc1ccc2c(O)cc(S(=O)(=O)O)cc2c1	CSN deneddyl inh 35.9 | CSN5 deneddyl 93.8 | MMP2 cntr CSN 16.1 | Thrombin cntr inactive
Cc1ccc(C2=NOC(=O)/C2=C\C=C\c2ccccc2)cc1	CSN deneddyl inh 35.1 | CSN5 deneddyl 102.7 | MMP2 cntr CSN inactive | Thrombin cntr inactive
O=[N+]([O-])c1ccc(N2N=C(c3ccco3)CC2c2ccccc2)cc1 (centres undefined)	HNF4A DNA FP 49.9, CSN deneddyl inh 41.8 | CSN5 deneddyl 82.9 | MMP2 cntr CSN inactive | Thrombin cntr 36.2
CCC1=NN2C(=N)/C(=C\c3ccc(SCc4ccco4)o3)C(=O)N=C2S1	CSN deneddyl inh 78.0 | CSN5 deneddyl inactive | MMP2 cntr CSN 16.2 | Thrombin cntr 17.2
COC(=O)c1ccc2c(c1)C(C)(C)C(/C=C/c1ccc(O)cc1)=[N+]2C	HNF4A DNA FP 41.4, CSN deneddyl inh 47.6 (no result: Myeloid diff MLP) | CSN5 deneddyl 61.8 | MMP2 cntr CSN inactive | Thrombin cntr 35.1
COc1ccc(NC(=O)/C(C#N)=C/c2ccc[nH]2)c(OC)c1	none
CCOc1ccc(C(C)C)cc1S(=O)(=O)N1CCN(C(=O)c2ccco2)CC1	none
O=C(Nc1ccc2c(c1)OCO2)c1ccc2sc([C@@H]3O[C@H](CO)[C@@H](O)[C@H]3O)nc2c1	none
CC(O)CN(CC(C)O)c1ccc2c(c1)Cc1cc([N+](=O)[O-])ccc1-2 (centres undefined)	Myeloid diff MLP active, CSN deneddyl inh 58.1 | CSN5 deneddyl inactive | MMP2 cntr CSN inactive | Thrombin cntr 81.7
CCOc1cc(/C=C2/SC(=S)NC2=O)ccc1OC(=O)c1ccco1	CSN deneddyl inh 58.4 | CSN5 deneddyl 76.8 | MMP2 cntr CSN 15.3 | Thrombin cntr inactive
O=C(CCc1nnc(Cc2ccc(-c3ccccc3)cc2)o1)NCC1CC1	none
CCOc1ccc(NC(=S)Nc2ccc3nsnc3c2)cc1	Myeloid diff MLP inconclusive, CSN deneddyl inh 43.9 | CSN5 deneddyl 95.4 | MMP2 cntr CSN 34.6 | Thrombin cntr inactive
